Experiments:
[1] = Inhibition of PDE4D7 S129D mutant (unknown origin) preincubated for 5 to 10 mins followed by substrate addition and measured for 10 mins by coupled enzyme based fluorescence analysis; design: species or system Homo sapiens
In short: (§1)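 Mutationally activated dimeric enzymes: PDE4D7-S129D (PDE4D*) and PDE4B1-S133D (PDE4B*). A real-time coupled enzyme assay measured inhibition instead of a fluorescein-labeled cAMP substrate, because the label prevents UCR2 closure. PDE4B* was used to assess subtype selectivity. The method otherwise followed earlier work.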

[2] = molecular target: T1, 3',5'-cyclic-AMP phosphodiesterase 4B (Homo sapiens, UniProt Q07343, S133D); test: Inhibition of PDE4B1 S133D mutant (unknown origin) preincubated for 5 to 10 mins followed by substrate addition and measured for 10 mins by coupled enzyme based fluorescence analysis; in short: as §1
T1 sequence (Q07343 whole entry S133D): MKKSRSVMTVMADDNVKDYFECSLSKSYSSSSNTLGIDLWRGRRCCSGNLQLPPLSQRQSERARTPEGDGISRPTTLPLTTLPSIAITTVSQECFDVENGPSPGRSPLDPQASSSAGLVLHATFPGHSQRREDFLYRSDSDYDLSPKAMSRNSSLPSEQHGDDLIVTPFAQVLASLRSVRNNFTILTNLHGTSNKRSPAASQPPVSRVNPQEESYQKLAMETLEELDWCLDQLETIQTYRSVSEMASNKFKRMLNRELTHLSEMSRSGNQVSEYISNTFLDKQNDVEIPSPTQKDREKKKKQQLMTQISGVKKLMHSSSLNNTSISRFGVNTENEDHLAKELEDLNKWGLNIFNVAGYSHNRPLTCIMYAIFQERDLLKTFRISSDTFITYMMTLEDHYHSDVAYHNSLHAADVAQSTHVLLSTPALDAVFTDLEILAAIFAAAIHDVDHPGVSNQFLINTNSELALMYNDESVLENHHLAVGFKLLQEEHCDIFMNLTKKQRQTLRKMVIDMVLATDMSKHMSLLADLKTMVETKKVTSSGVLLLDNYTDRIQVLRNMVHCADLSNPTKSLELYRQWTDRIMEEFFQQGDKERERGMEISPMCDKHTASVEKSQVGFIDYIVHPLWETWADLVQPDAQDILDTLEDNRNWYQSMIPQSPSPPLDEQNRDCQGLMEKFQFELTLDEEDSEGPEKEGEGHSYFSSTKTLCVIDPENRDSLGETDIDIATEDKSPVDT

[3] = Selectivity index, ratio of IC50 for PDE4B1 S133D mutant (unknown origin) to IC50 for PDE4D7 S129D mutant (unknown origin)
In short: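 B/D ratio is the IC50 against PDE4B1-S133D (PDE4B*) divided by the IC50 against PDE4D7-S129D (PDE4D*). Both IC50s come from the real-time coupled enzyme assay on the mutationally activated dimeric enzymes.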

[4] = Inhibition of human PDE4D7 S129D mutant by coupled enzyme based fluorescence analysis
[5] = molecular target: T1, 3',5'-cyclic-AMP phosphodiesterase 4B; test: Inhibition of human PDE4B1 S133D mutant by coupled enzyme based fluorescence analysis; in short: as §1
Homo sapiens = species: Homo sapiens; test: Selectivity index, ratio of IC50 for human PDE4B1 S133D mutant to IC50 for human PDE4D7 S129D mutant

| Compound | IC50 [1] [nM] | IC50 [2] [nM] | Ratio IC50 [3] | logIC50 [1] | IC50 [4] [nM] | IC50 [5] [nM] | Ratio IC50 (Homo sapiens) |
| --- | --- | --- | --- | --- | --- | --- | --- |
| COc1cccc(-c2nc(CNc3cn[nH]c3)ccc2OC(F)F)c1 | 530 | 2270 | 4 | – | – | – | – |
| COc1ccc(Cn2ncnn2)nc1-c1cccc(OC(F)F)c1 | 21 | > 10000 | – | – | – | – | – |
| COc1ccc(Cn2cnc(C(F)(F)F)n2)nc1-c1cccc(OC(F)F)c1 | 785 | > 10000 | – | – | – | – | – |
| FC(F)Oc1ccc(Cc2cn[nH]c2)nc1-c1cccc(OCc2ccccc2)c1 | 446 | 274 | 0.61 | – | – | – | – |
| COc1ccc(Cc2cn[nH]c2)nc1-c1cccc(C(F)(F)F)c1 | 186 | 7850 | 42 | – | – | – | – |
| COc1ccc(Cn2cccn2)nc1-c1cccc(C(F)(F)F)c1 | > 10000 | > 10000 | – | – | – | – | – |
| COc1cccc(-c2nc(Nc3cn[nH]c3)ccc2OC(F)F)c1 | 658 | > 10000 | – | – | – | – | – |
| Fc1cccc(-c2nc(Oc3cn[nH]c3)ccc2OC(F)F)c1 | 70 | 3110 | 45 | – | – | – | – |
| COc1ccc(Cn2cccn2)nc1-c1cccc(F)c1 | 5530 | > 10000 | – | – | – | – | – |
| COc1ccc(Cn2cncn2)nc1-c1cccc(OC(F)F)c1 | 15 | > 10000 | – | – | – | – | – |
| COc1ccc(Nc2cn[nH]c2)nc1-c1cccc(F)c1 | 529 | 2530 | 5 | – | – | – | – |
| COc1cccc(-c2nc(Cn3ncnn3)ccc2OC(F)F)c1 | 17 | > 10000 | – | – | – | – | – |
| FC(F)Oc1ccc(Cn2ccnc2)nc1-c1cccc(OCc2ccccc2)c1 | 85 | 46 | 0.54 | – | – | – | – |
| COc1cccc(-c2nc(C(=O)c3cn[nH]c3)ccc2OC(F)F)c1 | 873 | 1930 | 2 | – | – | – | – |
| FC(F)Oc1cccc(-c2nc(Cc3ccncc3)ccc2OCc2ccccc2)c1 | 610 | > 7760 | – | – | – | – | – |
| COc1ccc(Oc2cn[nH]c2)nc1-c1cccc(Cl)c1 | 306 | 4160 | 14 | – | – | – | – |
| COc1cccc(-c2nc(Cc3ccc(CCCO)cc3)ccc2OC(F)F)c1 | 24 | > 10000 | – | – | – | – | – |
| COc1ccc(Cc2cn[nH]c2)nc1-c1cccc(OC(F)(F)F)c1 | 46 | 7440 | 162 | – | – | – | – |
| COc1ccc(Cc2cn[nH]c2)nc1-c1cccc(F)c1 | 23.8 | 995 | 42 | – | – | – | – |
| COc1ccc(Cn2cccn2)nc1-c1cccc(Cl)c1 | 1150 | 9170 | 8 | – | – | – | – |
| Fc1ccc(Cc2cn[nH]c2)nc1-c1cccc(Cl)c1 | 744 | > 10000 | – | – | – | – | – |
| COc1cccc(-c2nc(Cn3cnnn3)ccc2OC(F)F)c1 | 23 | 646 | 28 | – | – | – | – |

| Compound | IC50 [1] [nM] | IC50 [2] [nM] | Ratio IC50 [3] | logIC50 [1] | IC50 [4] [nM] | IC50 [5] [nM] | Ratio IC50 (Homo sapiens) |
| --- | --- | --- | --- | --- | --- | --- | --- |
| COc1ccc(Oc2cn[nH]c2)nc1-c1cccc(F)c1 | 836 | 4540 | 5 | – | – | – | – |
| COc1ccc(Cc2ccc(CCCO)cc2)nc1-c1cccc(OC(F)F)c1 | 16 | > 10000 | – | – | – | – | – |
| COc1ccc(Cc2cnn(C)c2)nc1-c1cccc(Cl)c1 | – | – | – | – | 0.5 | 858 | 1670 |
| COc1ccc(Oc2cn[nH]c2)nc1-c1cccc(C(F)(F)F)c1 | 3540 | 3240 | 0.92 | – | – | – | – |
| COc1cccc(-c2nc(Cn3cncn3)ccc2OC(F)F)c1 | 42 | > 10000 | – | – | – | – | – |
| FC(F)Oc1cccc(-c2nc(Cc3cn[nH]c3)ccc2OCc2ccccc2)c1 | 164 | > 10000 | – | – | – | – | – |
| COc1ccc(Cc2ccncc2)nc1-c1cccc([N+](=O)[O-])c1 | – | – | – | – | – | 1120 | – |
| FC(F)Oc1ccc(Cc2ccncc2)nc1-c1cccc(OCc2ccccc2)c1 | 171 | 143 | 0.84 | – | – | – | – |
| COc1ccc(Cc2ccncc2)nc1-c1cccc(Cl)c1 | – | – | – | – | – | 720 | – |
| COc1ccc(Nc2cn[nH]c2)nc1-c1cccc(OC(F)F)c1 | 188 | 2500 | 13 | – | – | – | – |
| COc1cccc(-c2nc(Cn3cnc(C(F)(F)F)n3)ccc2OC(F)F)c1 | 743 | > 10000 | – | – | – | – | – |
| COc1ccc(Oc2cn[nH]c2)nc1-c1cccc(OC(F)F)c1 | 1550 | > 10000 | – | – | – | – | – |
| Fc1cccc(-c2nc(Nc3cn[nH]c3)ccc2OC(F)F)c1 | 136 | 1750 | 13 | – | – | – | – |
| FC(F)Oc1cccc(-c2nc(Cn3ccnc3)ccc2OCc2ccccc2)c1 | 174 | > 10000 | – | – | – | – | – |
| COc1ccc(Cc2cn[nH]c2)nc1-c1cccc([N+](=O)[O-])c1 | – | – | – | – | – | 280 | – |
| COc1ccc(Nc2cn[nH]c2)nc1-c1cccc(C(F)(F)F)c1 | 4310 | > 10000 | – | – | – | – | – |
| COc1cccc(-c2nc(COc3cn[nH]c3)ccc2OC(F)F)c1 | 372 | > 10000 | – | – | – | – | – |
| COc1ccc(Nc2cn[nH]c2)nc1-c1cccc(Cl)c1 | 468 | 3160 | 7 | – | – | – | – |
| COc1cccc(-c2nc(Oc3cn[nH]c3)ccc2OC(F)F)c1 | 281 | > 10000 | – | – | – | – | – |
| COc1ccc(Cn2cnnn2)nc1-c1cccc(OC(F)F)c1 | 16 | 1260 | 81 | – | – | – | – |
| COc1cccc(-c2nc(Cn3cccn3)ccc2OC(F)F)c1 | 281 | 1060 | 4 | – | – | – | – |

Further compounds by falling IC50 [1], results first:

| IC50 [1] [nM] | IC50 [2] [nM] | Ratio IC50 [3] | logIC50 [1] | IC50 [4] [nM] | IC50 [5] [nM] | Ratio IC50 (Homo sapiens) | Compound |
| --- | --- | --- | --- | --- | --- | --- | --- |
| 13 | 730 | 57 | – | – | – | – | COc1ccc(Cc2cn[nH]c2)nc1-c1ccc2nonc2c1 |
| 13 | 2130 | 165 | 1.11 log(nM) | – | – | – | COc1cccc(-c2nc(Cc3cn[nH]c3)ccc2OC)c1 |
| 12.3 | 764 | 62 | – | – | – | – | COc1cccc(-c2nc(Cc3cccnc3)ccc2OC(F)F)c1 |
| 11 | 1440 | 137 | – | – | – | – | COc1ccc(Cc2cnn(C)c2)nc1-c1cccc(OC(F)F)c1 |
| 10.2 | 1190 | 116 | – | – | – | – | COc1cccc(-c2nc(Cc3cncnc3)ccc2OC(F)F)c1 |
| 7.6 | 1070 | 141 | – | – | – | – | Fc1cccc(-c2nc(Cc3cn[nH]c3)ccc2OC(F)F)c1 |
| 6.9 | 4000 | 581 | – | – | – | – | COc1cccc(-c2nc(Cc3ccc(CCO)cc3)ccc2OC(F)F)c1 |
| 6 | 923 | 154 | – | – | – | – | COc1ccc(Cc2cn[nH]c2)nc1-c1cccc(Cl)c1 |
| 4 | > 10000 | – | – | – | – | – | COc1ccc(Cc2ccc(CCO)cc2)nc1-c1cccc(OC(F)F)c1 |
| 3.9 | 621 | 159 | – | – | – | – | COc1cccc(-c2nc(Cc3ccncc3)ccc2OC(F)F)c1 |
| 3.7 | 198 | 54 | 0.57 log(nM) | – | – | – | Fc1cccc(-c2nc(Cn3ccnc3)ccc2OC(F)F)c1 |
| 3.5 | 853 | 244 | – | – | – | – | COc1cccc(-c2nc(Cc3cnn(C)c3)ccc2OC(F)F)c1 |
| 2.7 | 521 | 193 | – | – | – | – | COc1cccc(-c2nc(Cc3cn[nH]c3)ccc2OC(F)F)c1 |
| 2.1 | 513 | 242 | – | – | – | – | COc1cccc(-c2nc(Cn3ccnc3)ccc2OC(F)F)c1 |
| 1.8 | 665 | 364 | 0.26 log(nM) | – | – | – | COc1ccc(Cc2ccncc2)nc1-c1cccc(OC(F)F)c1 |
| 1.4 | 1070 | 793 | – | – | – | – | COc1ccc(Cc2cn[nH]c2)nc1-c1cccc(OC(F)F)c1 |
| 1.06 | 593 | 559 | – | – | – | – | COc1ccc(Cn2ccnc2)nc1-c1cccc(OC(F)F)c1 |
| 0.36 | 91 | 254 | – | – | – | – | O=[N+]([O-])c1cccc(-c2nc(Cc3cn[nH]c3)ccc2OC(F)F)c1 |
| 0.3 | 81 | 270 | – | – | – | – | O=[N+]([O-])c1cccc(-c2nc(Cn3ccnc3)ccc2OC(F)F)c1 |

From ChEMBL document CHEMBL5316305, “An Empirical Quantitative Structure-Activity Relationship Equation Assists the Discovery of High-Affinity Phosphodiesterase 4D Inhibitors as Leads to PET Radioligands” (J Med Chem, 2023)
